Each block holds one compound with its values, some of them ahead of it. The source made the active and inactive calls. The rule behind the calls is not given here.
Tests used:
[1] = biological target: C-X-C chemokine receptor type 4 (Homo sapiens) (UniProt P61073); assay: Inhibition of biotinylated TN14003 binding to CXCR4 in human MDA-MB-231 cells preincubated for 10 mins followed by TN14003 addition measured after 30 mins by rhodamine dye-based microscopic analysis; assay type: cell-based
Method in brief: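 MDA-MB-231 cells (2×10^4, seeded two days before) exposed to compound at 1, 10, 100 or 1000 nM for 10 min at room temperature, fixed in ice-cold 4% paraformaldehyde, rehydrated in PBS, then 0.05 µg/mL biotinylated TN14003 for 30 min, streptavidin-rhodamine (1:150) 30 min. Fluorescence microscopy; EC = lowest concentration with significant reduction in rhodamine signal versus untreated.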

Mus musculus [2] = assay: Antiinflammatory activity in mouse assessed as inhibition of xylene-induced ear edema at 10 mg/kg, ip treated after 30 mins xylene administration measured after 2 hrs relative to control; assay type: functional
Method in brief: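 Xylene (30 µL total, inner and outer surfaces) applied to right ear, saline to left ear; 5 mice per group. 30 min later, 10 mg/kg i.p. in 10% DMSO/90% of 45% hydroxypropyl-β-cyclodextrin in PBS; vehicle-injected controls. Sacrificed 2 h later; 7 mm ear plugs from both ears weighed, weight difference = edema; suppression % versus control group.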

[3] = biological target: C-X-C chemokine receptor type 4 (Homo sapiens) (UniProt P61073); assay: Inhibition of CXCR4 in human MDA-MB-231 cells assessed as decrease in CXCL12-dependent cell invasion at 100 nM after 22 hrs by hematoxylin and eosin staining based matrigel assay relative to control; assay type: functional
Method in brief: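 Matrigel invasion chamber. MDA-MB-231 cells pretreated with compound (100 nM) before seeding in top chamber; 200 ng/mL CXCL12α in serum-free medium in bottom chamber as chemoattractant. 22 h in humidified incubator; non-invading cells swabbed off, invaded cells fixed in methanol, H&E stained and counted; inhibition relative to untreated invasion.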

[4] = Half life in human plasma; assay type: ADME
[5] = Half life in nude mouse plasma at 30 mg/kg, iv administered as single dose by HPLC analysis; assay type: ADME, organism-based
Method in brief: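 Nude mice (~20 g), anaesthetized with ketamine (90 mg/kg)/xylazine (4.5 mg/kg), given single 30 mg/kg i.v. dose in 10% DMSO/90% of 45% hydroxypropyl-β-cyclodextrin in PBS. Orbital sinus blood at 0, 5, 20, 50 min; centrifuged 13000 g, 4 °C, filtered (10000 NMWL). Filtrate HPLC on C18, acetonitrile–water (0.1% TFA) 50:50, 254 nm; half-life from peak areas.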

MCF-10A = assay: Cytotoxicity against human MCF10A cells assessed as reduction in cell viability at 10 uM after 24 hrs by MTT assay; assay type: cell-based
Method in brief: (§1)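 MTT-type viability assay: cells seeded at 3000/well, grown 24 h at 37 °C, then exposed to compound for 24 h at 37 °C. CellTiter 96AQ reagent added for 2 h, absorbance read at 490 nm; compared with vehicle control.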

Mus musculus [6] = assay: Antiinflammatory activity in mouse assessed as inhibition of xylene-induced swollen volume of ear at 10 mg/kg, ip treated after 30 mins xylene administration measured after 2 hrs; assay type: functional, organism-based
MDA-MB-231 = assay: Cytotoxicity against human MDA-MB-231 cells assessed as reduction in cell viability at 10 uM after 24 hrs by MTT assay; assay type: cell-based; details: mda-mb-231, 24 h; method in brief: as §1
[7] = biological target: C-X-C chemokine receptor type 4 (Homo sapiens) (UniProt P61073); assay: Inhibition of CXCR4 in human MDA-MB-231 cells assessed as decrease in CXCL12-induced Akt phosphorylation by Western blot analysis; assay type: functional, cell-based
[8] = biological target: C-X-C chemokine receptor type 4 (Homo sapiens) (UniProt P61073); assay: Potency index, ratio of AMD3100 EC to compound EC for inhibition of biotinylated TN14003 binding to CXCR4 in human MDA-MB-231 cells; assay type: functional, cell-based
[9] = biological target: C-X-C chemokine receptor type 4 (Homo sapiens) (UniProt P61073); assay: Inhibition of CXCR4 in human MDA-MB-231 cells assessed as decrease in CXCL12-induced p44 phosphorylation at 0.1 nM by Western blot analysis; assay type: functional, cell-based
Mus musculus [10] = assay: Antiinflammatory activity in mouse assessed as inhibition of xylene-induced thickness of ear at 10 mg/kg, ip treated after 30 mins xylene administration measured after 2 hrs; assay type: functional, organism-based

Sequence of C-X-C chemokine receptor type 4 (Homo sapiens) (P61073 whole entry): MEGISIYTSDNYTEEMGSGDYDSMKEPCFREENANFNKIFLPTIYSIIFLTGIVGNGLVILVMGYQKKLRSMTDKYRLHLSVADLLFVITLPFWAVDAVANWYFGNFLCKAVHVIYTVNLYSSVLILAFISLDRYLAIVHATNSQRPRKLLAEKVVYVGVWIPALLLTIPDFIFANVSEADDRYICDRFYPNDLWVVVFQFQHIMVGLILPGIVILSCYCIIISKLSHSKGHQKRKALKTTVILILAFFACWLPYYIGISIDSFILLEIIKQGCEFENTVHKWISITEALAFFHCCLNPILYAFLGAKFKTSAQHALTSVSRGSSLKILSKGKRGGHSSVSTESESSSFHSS

EC [1]: 100 nM
SMILES: Cc1ccc(S(=O)(=O)NCc2ccc(CNC(=O)c3ccc(CNc4ncccn4)cc3)cc2)cc1
inhibition [3]: 87% | inhibition in vivo at 10 mg/kg (Mus musculus [2]): 37%

EC [1]: 100 nM
SMILES: O=C(NCc1ccc(CNS(=O)(=O)c2ccc(F)c(F)c2)cc1)c1ccc(CNc2ncccn2)cc1
inhibition (Mus musculus [2]): inactive

EC [1]: 1000 nM
SMILES: O=C(NCc1ccc(CNS(=O)(=O)c2cccc3ccccc23)cc1)c1ccc(CNc2ncccn2)cc1

half-life [4]: 2.5 h | half-life [5]: 0.333 h | inhibition [7]: Dose-dependent effect | Ratio [8]: 1000 | inhibition [9]: Active | EC [1]: 1 nM
SMILES: O=C(NCc1ccc(CNS(=O)(=O)c2ccccc2)cc1)c1ccc(CNc2ncccn2)cc1
Activity (MCF-10A): Non-Toxic | inhibition (Mus musculus [6]): Active | Activity (MDA-MB-231): Non-Toxic | inhibition (Mus musculus [10]): Active | inhibition in vivo at 10 mg/kg (Mus musculus [2]): 67%

EC [1]: > 1000 nM
SMILES: O=C(NCc1ccc(CNS(=O)(=O)c2ccc(F)cc2)cc1)c1ccc(CNc2ncccn2)cc1

EC [1]: 100 nM
SMILES: Cc1cccc(S(=O)(=O)NCc2ccc(CNC(=O)c3ccc(CNc4ncccn4)cc3)cc2)c1

EC [1]: 1000 nM
SMILES: O=C(NCc1ccc(CNS(=O)(=O)c2ccc([N+](=O)[O-])cc2)cc1)c1ccc(CNc2ncccn2)cc1

Ratio [8]: 100 | EC [1]: 10 nM
SMILES: Cc1ccccc1S(=O)(=O)NCc1ccc(CNC(=O)c2ccc(CNc3ncccn3)cc2)cc1

EC [1]: 1000 nM
SMILES: O=C(NCc1ccc(CNS(=O)(=O)c2cccc(C(F)(F)F)c2)cc1)c1ccc(CNc2ncccn2)cc1

EC [1]: 1000 nM
SMILES: O=C(NCc1ccc(CNS(=O)(=O)c2ccc3c(c2)CCO3)cc1)c1ccc(CNc2ncccn2)cc1

Continued, compound first:

SMILES: O=C(NCc1ccc(CNS(=O)(=O)c2ccccc2F)cc1)c1ccc(CNc2ncccn2)cc1
EC [1]: 1000 nM

SMILES: O=C(NCc1ccc(CNS(=O)(=O)c2ccc(Cl)cc2)cc1)c1ccc(CNc2ncccn2)cc1
inhibition in vivo at 10 mg/kg (Mus musculus [2]): 30% | EC [1]: 100 nM

SMILES: O=C(NCc1ccc(CNS(=O)(=O)c2cccc(F)c2)cc1)c1ccc(CNc2ncccn2)cc1
EC [1]: 1000 nM

SMILES: O=C(NCc1ccc(CNS(=O)(=O)c2ccc(-c3ccc(F)cc3)cc2)cc1)c1ccc(CNc2ncccn2)cc1
EC [1]: 1000 nM

SMILES: O=C(NCc1ccc(CNS(=O)(=O)c2ccccc2Cl)cc1)c1ccc(CNc2ncccn2)cc1
EC [1]: 1000 nM

SMILES: O=C(NCc1ccc(CNS(=O)(=O)c2cccnc2)cc1)c1ccc(CNc2ncccn2)cc1
EC [1]: > 1000 nM

SMILES: O=C(NCc1ccc(CNS(=O)(=O)c2cccc(Cl)c2)cc1)c1ccc(CNc2ncccn2)cc1
inhibition [3]: 88% | Ratio [8]: 1000 | inhibition (Mus musculus [2]): inactive | EC [1]: 1 nM
